pEC50, pIC50: −log10 of the molar value.
How the values were obtained:
MT4 [1] = assay: Selectivity index measured as the ratio of CC50 / EC50.; type: functional
Summary of the method: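 Selectivity index: CC50 in mock-infected MT-4 cells divided by EC50 against HIV-1 IIIB cytopathicity in MT-4 cells, both from MTT read-out after 4-day culture.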

[2] = biological target: Human immunodeficiency virus type 1 reverse transcriptase (Human immunodeficiency virus 1, UniProt Q72547); assay: Concentration required to inhibit the HIV-1 reverse transcriptase activity by 50%.
Summary of the method: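 Purified recombinant HIV-1 RT, RNA-dependent polymerase activity. Substrate: [³H]dGTP, […] (1 Ci/mmol). Reaction 30 min at 37 °C, then acid-insoluble radioactivity counted on glass-fibre filters.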

MT4 [3] = assay: Cytotoxicity against mock-infected MT-4 cells.; type: functional; settings: Homo sapiens
Summary of the method: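 Mock-infected MT-4 cells (1×10^4/well) incubated 4 days at 37 °C alongside the antiviral assay with serial compound dilutions (from 200 mM DMSO stock); viability read by MTT; CC50 is the dose lowering viability of mock-infected cells by 50%; means of at least two separate experiments.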

MT4 [4] = assay: Concentration required to achieve 50% protection of MT-4 cells from HIV-1-induced cytopathogenicity.; type: functional, cell-based; settings: Homo sapiens
Summary of the method: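 MT-4 cells (1×10^4/well) exposed to test compound dilutions (DMSO stock 200 mM, diluted in medium), then infected with HIV-1 IIIB at 100 CCID50/well; 4-day incubation at 37 °C; viable cells counted by MTT; EC50 is the dose giving 50% protection from virus-induced cytopathicity; means of at least two separate experiments.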

Row | SMILES | Selectivity index (MT4 [1]) [SI] | pIC50 [2] | CC50 (MT4 [3]) [nM] | pEC50 (MT4 [4])
1 | CCC(C)Sc1nc(O)c(C)c(Cc2ccccc2)n1 (configuration not stated) | 140 | 6.30 |  | 
2 | CCC(C)Sc1nc(O)cc(Cc2ccccc2)n1 (configuration not stated) | 125 | 6.00 |  | 
3 | Cc1c(O)nc(SC2CCCC2)nc1Cc1ccccc1 | >333 | 6.30 | > 200000 | 
4 | Oc1cc(Cc2ccccc2)nc(SC2CCCC2)n1 | 86 | 5.80 |  | 
5 | CCC(C)Sc1nc(O)cc(Cc2c(Cl)cccc2Cl)n1 (configuration not stated) | >1428 | 7.00 | > 200000 | 6.85
6 | Oc1cc(Cc2c(Cl)cccc2Cl)nc(SC2CCCC2)n1 | >500 | 6.40 | > 200000 | 6.40
7 | CCC(C)Sc1nc(O)cc(Cc2ccccc2F)n1 (configuration not stated) | 769 | 6.52 | 200000 | 6.59
8 | CCC(C)Sc1nc(O)c(C)c(Cc2ccccc2Cl)n1 (configuration not stated) | >741 | 6.40 | > 200000 | 6.57
9 | CCCCSc1nc(O)cc(Cc2c(Cl)cccc2Cl)n1 | >454 | 6.30 | > 200000 | 6.36
10 | CSc1nc(O)cc(Cc2c(Cl)cccc2Cl)n1 | >62 | 5.52 | > 200000 | 5.49
11 | CSc1nc(O)c(C)c(Cc2c(Cl)cccc2Cl)n1 | 5.2 |  | > 200000 | 4.42
12 | CC(C)Sc1nc(O)cc(Cc2c(Cl)cccc2Cl)n1 | >105 | 5.82 | > 200000 | 5.72
13 | Oc1cc(Cc2c(F)cccc2F)nc(SC2CCCCC2)n1 | >2500 | 7.05 | > 200000 | 7.10
14 | Cc1c(O)nc(SC2CCCCC2)nc1Cc1c(F)cccc1F | >2222 | 7.15 | > 200000 | 7.05
15 | CC(C)CSc1nc(O)cc(Cc2c(Cl)cccc2Cl)n1 | >444 | 6.22 | > 200000 | 6.35
16 | CCCCSc1nc(O)c(C)c(Cc2c(Cl)cccc2Cl)n1 | >171 | 5.94 | > 200000 | 5.96
17 | Cc1c(O)nc(SCC(C)C)nc1Cc1c(F)cccc1F | 1640 | 7.05 | 164000 | 7.00
18 | CSc1nc(O)c(C)c(Cc2c(F)cccc2F)n1 | 1053 | 6.70 | 200000 | 6.72
19 | CCC(C)Sc1nc(O)cc(Cc2cccc([N+](=O)[O-])c2)n1 (configuration not stated) | 392 | 6.52 | 157000 | 6.40
20 | CCC(C)Sc1nc(O)cc(Cc2ccccc2Cl)n1 (configuration not stated) | 200 | 5.80 | 200000 | 6.00
21 | Cc1c(O)nc(SC2CCCC2)nc1Cc1c(Cl)cccc1Cl | >111 | 5.77 | > 200000 | 5.74
22 | CCC(C)Sc1nc(O)c(C)c(Cc2c(Cl)cccc2Cl)n1 (configuration not stated) | >4000 | 7.22 | > 200000 | 7.30
23 | CSc1nc(O)cc(Cc2c(F)cccc2F)n1 | >247 | 6.10 | > 200000 | 6.09
24 | CCC(C)Sc1nc(O)c(C)c(Cc2cccc(F)c2)n1 (configuration not stated) | >166 | 5.82 | > 200000 | 5.92
25 | CCCCSc1nc(O)c(C)c(Cc2c(F)cccc2F)n1 | >2500 | 7.05 | > 200000 | 7.10

Reference: ChEMBL document CHEMBL1132584, “5-Alkyl-2-(alkylthio)-6-(2,6-dihalophenylmethyl)-3, 4-dihydropyrimidin-4(3H)-ones: novel potent and selective dihydro-alkoxy-benzyl-oxopyrimidine derivatives” (J Med Chem, 1999)
